OX1R antag-1: human HCRTR1 antagonism; 0.43% of 330,000 active; inhibition, % at 5 µM; AID 434989; CHO/OX1R cells, Fluo-8 calcium fluorescence, orexin A;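 active = inhibition above its plate's threshold, mean inhibition of all tested compounds on the plate plus 3 SD, cut at about 37% in these data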
Target sequence (O43613 whole entry, looked up): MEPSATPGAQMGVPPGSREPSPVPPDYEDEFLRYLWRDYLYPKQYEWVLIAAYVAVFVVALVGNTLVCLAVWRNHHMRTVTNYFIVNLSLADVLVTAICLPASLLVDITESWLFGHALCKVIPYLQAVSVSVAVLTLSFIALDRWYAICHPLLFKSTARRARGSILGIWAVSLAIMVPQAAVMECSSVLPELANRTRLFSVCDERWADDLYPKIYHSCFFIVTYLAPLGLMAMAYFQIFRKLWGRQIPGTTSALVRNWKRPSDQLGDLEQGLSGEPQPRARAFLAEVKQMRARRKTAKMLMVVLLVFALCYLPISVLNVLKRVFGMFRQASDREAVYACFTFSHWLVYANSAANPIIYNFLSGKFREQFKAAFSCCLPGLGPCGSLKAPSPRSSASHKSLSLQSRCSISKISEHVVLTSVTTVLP
CHO parental Ca: counter-screen for OX1R antagonists: effect in parental CHO cells. 0.63% of 330,000 active. AID 463079. inhibition, % at 5.6 µM. parental CHO-K1, ATP-induced calcium, Fluo-8 fluorescence;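 active = inhibition above that plate's mean sample inhibition plus 3 SD, cut at about 26% in these data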
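Test system: untransfected parental CHO cell line. Compound: one dose, 5.6 µM nominal. Detection: intracellular calcium via Fluo-8 no-wash fluorescent dye. Measure: % inhibition. Benchmarks: ATP-challenged DMSO wells low, unchallenged DMSO wells high.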
TAAR1 antag: human TAAR1 antagonism; Q96RJ0; CHO RD-HGA16 TAAR1, Fluo-8 calcium fluorescence, antagonist; inhibition, % at 3 µM; 1.5% of 360,000 active; AID 624466;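 active = inhibition above a per-plate cutoff, the mean inhibition of test compounds on that plate plus 3 SD, cut at about 49% in these data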
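System: RD-HGA16 CHO cells with stable hTAAR1 and Gα16 | Probe or stimulus: EC80 β-phenethylamine stimulus | Dosing: 3 µM, single point | Times: Dye loading 75 min at 37 °C, then 30 min room temperature | Measured by: Fluo-8 calcium-sensitive fluorescence | Read-out basis: % inhibition of agonist calcium response | Replicates: n of 1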
OX1R antag-2: blocks the human orexin 1 receptor; 1.8% of 330,000 active; O43613; inhibition, % at 6.6 µM; OX1R-expressing cells, FRET antagonist read-out; in the data active = inhibition mostly above about 38%, no sharp cut-off; inactive = mostly below about 40%
GPR7 antagonist: antagonists of human GPR7 (neuropeptides B/W receptor 1); inhibition, % at 4.4 µM; 1.1% of 290,000 active; GPR7-expressing cells, fluorescence antagonist assay; AID 1861; in the data active = inhibition above about 16%, passing the limit was not always enough;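 also: cells stimulated with the agonist NPW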
Target sequence (P48145 whole entry, looked up): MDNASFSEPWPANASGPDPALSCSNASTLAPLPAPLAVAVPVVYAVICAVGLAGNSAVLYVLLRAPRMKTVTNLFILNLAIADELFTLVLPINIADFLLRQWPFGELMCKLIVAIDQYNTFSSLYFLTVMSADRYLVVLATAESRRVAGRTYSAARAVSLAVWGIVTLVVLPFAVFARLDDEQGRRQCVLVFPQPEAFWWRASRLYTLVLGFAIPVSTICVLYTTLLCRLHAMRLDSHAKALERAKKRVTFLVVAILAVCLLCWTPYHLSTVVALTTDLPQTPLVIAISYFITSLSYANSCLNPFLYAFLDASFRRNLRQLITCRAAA
TAAR1 agonist: agonists of human TAAR1; CHO RD-HGA16 TAAR1, Fluo-8 calcium fluorescence; vehicle wells 0%, saturating PEA agonist 100%; activation, % at 3 µM; Q96RJ0; 0.99% of 360,000 active; AID 624467;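 active = activation above the mean activation of all test compounds in the run plus 3 SD, cut at about 38% in these data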
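Test system: RD-HGA16 (CHO) cells co-expressing Gα16 and hTAAR1; dosing: one-point dosing at 3 µM (nominal); timing: 17-24 h seeding, 75 min 37 °C dye, 30 min RT; signal: kinetic Fluo-8 calcium fluorescence; read-out basis: % activation relative to PEA EC100 response; controls: DMSO and PEA EC100; replicates: n 1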
Of the large screens only hits and unclear results are named; the others gave an inactive call. Hits are enriched below; roughly 4.6% of the tested compounds scored in any of these assays.

CC(C)Sc1nnc([C@@H](N)Cc2c[nH]c3ccccc23)o1	OX1R antag-2 40
COc1ccc(-n2nnnc2C(c2cccc3ccccc23)N2CCC3(CC2)C(=O)NCN3c2ccccc2)cc1 (configuration not stated)	none (no result: OX1R antag-1, CHO parental Ca, OX1R antag-2, GPR7 antagonist)
Cc1cc(N2CCNC[C@H]2C)ccc1N1CC[C@@H](O)C1	none (no result: OX1R antag-1, CHO parental Ca, OX1R antag-2, GPR7 antagonist)
Cc1cccc(C(=O)Nc2ccc3c(c2)CC2(C(=O)N(C)C(=O)N(C)C2=O)C2CCCN32)c1 (configuration not stated)	none (no result: TAAR1 antag, TAAR1 agonist)
COC(=O)C1=C(C(=O)OC)C2OC1c1cc3ccccc3cc12	TAAR1 antag 58 (no result: OX1R antag-1, CHO parental Ca, OX1R antag-2, GPR7 antagonist)
O=c1[nH]c2cc(Cl)ccc2n1C1CCN(Cc2ccc(-c3nc4ccccc4nc3-c3ccccc3)cc2)CC1	none (no result: OX1R antag-1, CHO parental Ca, OX1R antag-2, GPR7 antagonist)
COC(=O)C1=C(c2ccc3ccccc3c2)C[C@@H]2CC[C@H]1N2C	none (no result: GPR7 antagonist)
C1=C(c2c[nH]c3ccccc23)CCNC1	none
CCOP(=O)(OCC)C(NC(=O)CN1C(=O)c2ccccc2S1(=O)=O)C(Cl)(Cl)Cl (configuration not stated)	none
Cc1ccccc1N1C(=O)NC(=O)/C(=C/c2ccc(N3CCOCC3)o2)C1=O	OX1R antag-2 48
CCC1C2Cn3c(nc4ccccc43)C1N(C)O2 (configuration not stated)	none (no result: GPR7 antagonist)
O=c1[nH]c2ccccc2n1C1CCN(C(c2nnnn2-c2ccc3c(c2)OCCO3)C2CC2)CC1 (configuration not stated)	TAAR1 antag 62 (no result: OX1R antag-1, CHO parental Ca, OX1R antag-2, GPR7 antagonist)
CC[N+](C)(CC)CCCCOc1ccc2c(c1)C(=O)c1cc(OCCCC[N+](C)(CC)CC)ccc1-2	OX1R antag-2 71
CCOC(=O)C1=C(C(=O)OCC)C2(c3ccccc3)c3ccccc3C1(C)N2C (configuration not stated)	none (no result: OX1R antag-1, CHO parental Ca, OX1R antag-2, GPR7 antagonist)
c1ccc(N2[C@@H]3CC[C@H]2c2ccncc2C3)cc1	none (no result: OX1R antag-1, CHO parental Ca, OX1R antag-2, GPR7 antagonist)
CN1CCc2cc3c(c4c2C1Cc1ccccc1-4)OCO3 (configuration not stated)	OX1R antag-2 74
C[C@H]1CNCCN1c1ccc(N2CC[C@H](O)C2)c(C#N)c1	none (no result: OX1R antag-1, CHO parental Ca, OX1R antag-2, GPR7 antagonist)
CC(C)c1ccc(C2NCc3ccccc3-n3cccc32)cc1 (configuration not stated)	TAAR1 antag 63 (no result: OX1R antag-1, CHO parental Ca, OX1R antag-2)
CCN(CC)c1ccc(/C=C2/C(=O)NC(=O)N(CC3CCCO3)C2=O)cc1 (configuration not stated)	TAAR1 agonist 42
O=C1NC(=O)C(=Cc2ccc(SC3CCCCC3)o2)C(=O)N1	TAAR1 antag 59
C[C@]12CCC3C(CC[C@H]4C[C@H](O)CC[C@]34C)C1C[C@H](O)[C@@H]2O (some centres not stated)	TAAR1 antag 60 (no result: GPR7 antagonist)
O=C1NCN(c2ccccc2)C12CCN(C(c1ccccc1OC(F)(F)F)c1nnnn1Cc1ccccc1)CC2 (configuration not stated)	none (no result: OX1R antag-1, CHO parental Ca, OX1R antag-2, GPR7 antagonist)
O=C(C[N+]12CCC(CC1)C(OC(=O)c1ccccc1)C2)c1ccc([N+](=O)[O-])cc1 (configuration not stated)	OX1R antag-2 70
COc1cc2c(cc1OC)-c1c(OC)c(OC)cc3c1[C@H](C2)[N+](C)(C)CC3	none
O=C1NC(=O)N(CC2CCCO2)C(=O)/C1=C/c1cccs1 (configuration not stated)	none
O=c1[nH]c2ccccc2n1C1CCN(C(c2ccccc2)c2nnnn2-c2ccc3c(c2)OCCO3)CC1 (configuration not stated)	TAAR1 antag 62 (no result: OX1R antag-1, CHO parental Ca, OX1R antag-2, GPR7 antagonist)
COc1cc(CCN)c(OC)cc1C	none (no result: OX1R antag-1, CHO parental Ca, OX1R antag-2, GPR7 antagonist)
Cc1ccc(C(O)(C(=O)OC(C)C)C(O)c2ccccc2)cc1 (configuration not stated)	none (no result: OX1R antag-1, CHO parental Ca, OX1R antag-2, GPR7 antagonist)
O=C(CCc1ccccc1)N1Cc2cc(N3CCOCC3)ccc2-n2nncc2C1	none (no result: OX1R antag-1, CHO parental Ca, OX1R antag-2, GPR7 antagonist)
CC(C)N1CC=C(c2c[nH]c3ccccc23)CC1	TAAR1 agonist 38
COc1ccc(CCC(=O)NCCc2cnc[nH]2)cc1	none
O=c1[nH]c(O)c(N=Nc2cc(C(F)(F)F)ccc2Cl)c(=O)[nH]1	none
O=C(NC1CN2CCC1CC2)c1ccc(Cl)cc1 (configuration not stated)	none (no result: OX1R antag-1, CHO parental Ca, OX1R antag-2, GPR7 antagonist)
CC(C)(C)c1cc(C=C(C#N)C#N)cc(C(C)(C)C)c1O	OX1R antag-2 44 (no result: GPR7 antagonist)
CN1C(=O)C(=Cc2ccc(N3CCCCCC3)o2)C(=O)N(C)C1=S	none
C=CCn1c(O)c(C(C)=NCCO)c(=O)[nH]c1=O	none
Nc1ncc([N+](=O)[O-])s1	OX1R antag-2 36 (no result: GPR7 antagonist)
CNCCCc1ccccc1	TAAR1 agonist 43
CN1CCC(O)(c2ccc(Cl)cc2)C(C(=O)c2ccc(Cl)cc2)C1 (configuration not stated)	none
Nc1ccc2ccc3cccc[n+]3c2c1	CHO parental Ca 37, TAAR1 agonist 40
Cc1ccccc1-n1c(O)c(/C=C2/C(c3ccccc3)=Nc3ccccc32)c(=O)[nH]c1=O	GPR7 antagonist 29
COc1ccccc1CNCCc1ccc(F)cc1	TAAR1 agonist 41
CN(CC1COc2ccccc2O1)c1nc(-c2cccnc2)nc2ccccc12 (configuration not stated)	OX1R antag-2 74
O=C(C[N+]12CCC(CC1)C(CO)C2)c1ccc([N+](=O)[O-])cc1 (configuration not stated)	OX1R antag-2 59
C=CCn1c(O)c(C(C)=NCCc2ccccc2)c(=O)[nH]c1=O	TAAR1 agonist 40
O=C1NC(=O)N(c2ccc3c(c2)OCO3)C(=O)/C1=C\c1ccc(N2CCCCC2)o1	OX1R antag-2 71
Cc1cccc(NP(=O)(Oc2ccccc2F)Oc2ccccc2F)c1C	CHO parental Ca 47, TAAR1 antag 54
CC1CCN(C(=O)c2ccc(N3CC4CC(C3)c3cccc(=O)n3C4)c([N+](=O)[O-])c2)CC1 (configuration not stated)	none
CN(C)C(=O)Oc1ccc2nnc3ccnn3c2c1	OX1R antag-2 36
C[n+]1c(-c2ccccc2)c2cc(N)ccc2c2ccc(N)cc21	OX1R antag-2 51
CC12C=CC(=O)CC1CCC1C2CCC2(C)C(O)C(O)CC12 (configuration not stated)	TAAR1 antag 58 (no result: OX1R antag-1, CHO parental Ca, OX1R antag-2, GPR7 antagonist)
CN1CCC(N(C)c2nc(-c3ccc([N+](=O)[O-])cc3)nc3ccccc23)CC1	none (no result: OX1R antag-1, CHO parental Ca, OX1R antag-2)
C=C1C(O)[C@@H]2O[C@]3(CC[C@H](/C=C/C(C)[C@@H]4CC(C)=CC5(O[C@H](C[C@@](C)(O)C(=O)O)CCC5O)O4)O3)CC[C@H]2O[C@@H]1C(O)CC(C)[C@H]1OC2(CCCCO2)CCC1C (some centres not stated)	OX1R antag-2 50 (no result: TAAR1 antag, GPR7 antagonist, TAAR1 agonist)
CC(C)CC(NC(=O)CCCNC(=O)CCC(=O)OC1O[C@H]2OC3(C)CC[C@H]4[C@H](C)CCC(C1C)C24OO3)C(=O)O (some centres not stated)	none
Nc1c(Br)cc([N+](=O)[O-])cc1[N+](=O)[O-]	OX1R antag-2 36 (no result: GPR7 antagonist)
